B1: tRNA (parent)
chain: CUCUCGGUAGCCAAGUUGGUUUAAGGCGCAAGACUUUAAUUUAUCACUACGAAAUCUUGAGAUCGGGCGUUCGACUCGCCCCCGGGAGAUUUUUUCCUCGAGCAA

The values that follow come from the RNAGym collection of RNA variant scans (doi:10.1101/gad.245936.114).

This sample holds only a part of the variants without activity. Where only a bound is given, the exact number is not on record here.

The variants in this data set derive from B1. Description: nonsense suppression (GFP-seq) (ratio to wild type); higher = more function; SUP4oc tRNA, yeast GFP reporter sort-seq. In short, it runs like this:
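Sorted GFP/RFP bins of yeast were each Illumina-sequenced with a phred ≥30 cutoff; the cells held a genome-integrated ochre-suppressor tRNA variant from a library with ~3% random mutations, a galactose-driven GFP ochre reporter, and RFP. Culture was in raffinose/galactose medium containing 80 mg/L adenine. Nonsense suppression, termed GFPSEQ, is the median GFP/RFP of the bins weighted by each variant's estimated cell share per bin, relative to the unmutated parent tRNA, for variants reaching ≥100 reads and ≥30 cells.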
Turning to A13C A14U, the nonsense suppression was determined as 0.206. For G15A U22C, the nonsense suppression is 0.147. Then A14C G59A U70G, with ≤ 0.026; and U16A C29U, with 0.186.

Regarding A13U A54U, the nonsense suppression turned out to be 0.728. For the variant A13U A23U, the nonsense suppression stood at 0.0855. Next, G15C A23G G61A: ≤ 0.026. With A14G G18A U21C A30G A33G C79A C82A A89U, the nonsense suppression is ≤ 0.026.

Turning to A13U A33G, the nonsense suppression turned out to be 0.194.

On to G15U G19A A54U A62G C79A, for which the nonsense suppression was ≤ 0.026. Next, U16A C82U: 0.886.

With A14G G26A G66C, the nonsense suppression is ≤ 0.026. In the case of A14G U35C, the nonsense suppression was ≤ 0.026.

Consider G15C C56A, for which the nonsense suppression is ≤ 0.026. A14C U71A: the nonsense suppression was ≤ 0.026. Then A13U C27U, with 0.209. As for G15U U35A U63C C68A, the nonsense suppression is ≤ 0.026. Then G15A G28A C75A, with 0.24; and A13C G66C, with ≤ 0.026.

Regarding A14G A24C A31G C56G, the nonsense suppression was ≤ 0.026. Turning to A14C A31G A74U C80G, the nonsense suppression is ≤ 0.026. Regarding C12U G25C U57G C83G, the nonsense suppression is ≤ 0.026. With G15C U22G A23C, the nonsense suppression is ≤ 0.026.

Regarding A14U G66A, the nonsense suppression is ≤ 0.026. Next, G15A U16A: 0.0275; A13C U57C: 0.0326. Next, A13G U17C A23C C75A G88A: ≤ 0.026; A14G G86U: ≤ 0.026; A13U C77U: 0.0452.

On to G15A C75A, for which the nonsense suppression came out at 0.854. Then A14C U16C G19A A23U C29U A30G C72G C82A, with ≤ 0.026; and A14U U21A A24G A31C C56G G88A, with ≤ 0.026. For A14U U16C U58A G61U C72U, the nonsense suppression is ≤ 0.026. For A13U G78C, the nonsense suppression is 0.0621. Then A13U G78U, with 0.236. Then A13U G78A, with 0.179; and A14U G15C A60C C79U, with ≤ 0.026. Next, G15A G61C: 0.034; A13U G67A: 0.0502.

Consider A14G A30C G61C A74U, for which the nonsense suppression was ≤ 0.026. Regarding A13C G61A, the nonsense suppression came out at 0.852. Then A13C A31C U76A, with ≤ 0.026; and C12U G26U G84A, with ≤ 0.026. Next, U16A A24C: 0.872; G15U U20C: 0.0275; A13C C72U C81U: ≤ 0.026.

As for A14U G25C C27U, the nonsense suppression was ≤ 0.026.

For A13U C81A, the nonsense suppression was ≤ 0.026.

Take A13U C81G: the nonsense suppression worked out at 0.0578. Then A13U G61C, with 0.191. Next, A13U G61U: 0.447. Next, A14C G65A: ≤ 0.026; A13U U22G: 1.06.

Consider A13C A60G, for which the nonsense suppression stood at 0.392.

For the variant A13C A60C, the nonsense suppression amounted to 0.29. A13C A60U: the nonsense suppression was determined as 1.07. On to G15C A23G G66A, for which the nonsense suppression is ≤ 0.026. Then U16A A33G, with 0.0423. With G15U C68G, the nonsense suppression was ≤ 0.026.

Take A13G C68U: the nonsense suppression came to 0.146. As for A14G C29U, the nonsense suppression came out at 0.0832.

As to G15C G67A, the nonsense suppression was ≤ 0.026. Then A13G G59U, with ≤ 0.026.

In the case of A14G U17A G59U, the nonsense suppression was ≤ 0.026. With A13C U21A, the nonsense suppression turned out to be 1.19. Then A13C U21C, with 1.17; and A14G U16G C64U, with ≤ 0.026; and A13U G59U C80G, with ≤ 0.026. Next, A14G G19U A23G A30G C75U C82U: ≤ 0.026. Next, A13C A31U G61C: ≤ 0.026; A13U G28C: 0.227. For the variant A14G A54G, the nonsense suppression was ≤ 0.026. A13U G65A: the nonsense suppression was ≤ 0.026.

For A13U G65U, the nonsense suppression worked out at 0.0575. In the case of G15U A23G G65C, the nonsense suppression was ≤ 0.026.

Consider A13C C27A G61C C75G, for which the nonsense suppression is ≤ 0.026. Then A13U U20A, with 0.189; and A13U U76C, with 0.836; and G15A U20G, with 0.189. On to G15C U22C G28C, for which the nonsense suppression was ≤ 0.026. Next, A13C A30U G85A: 0.157; A13U G32C C56G C75U: 0.912; A13U C75A: 0.866. Then A13U C75U, with 1.22. Next, A13C C75A: 1.09; A13C C75G: 1.15; A13C C75U: 1.09.

As for G15U U16A G59C G66C U70A C82G, the nonsense suppression is ≤ 0.026. A13G A54C G69U G86U: the nonsense suppression is ≤ 0.026.

A14C G59C G85A: the nonsense suppression was ≤ 0.026. For A13G U21G C77G, the nonsense suppression is ≤ 0.026. Next, A13C U57A G66A: ≤ 0.026; G15A U21C C34G U35G U58A: ≤ 0.026. For the variant C12U G84U, the nonsense suppression turned out to be 0.117.

As for G15U U17A U55C, the nonsense suppression was ≤ 0.026. In the case of A13G A33U U57A, the nonsense suppression is ≤ 0.026. Next, G15A A24C: 0.0467; U16A G18U A24C U58G: ≤ 0.026.

As for A14G A87U, the nonsense suppression was ≤ 0.026. As to A13U C83U, the nonsense suppression was 0.157. Consider A14G G28U G78C, for which the nonsense suppression was ≤ 0.026.

Consider C12U G85U, for which the nonsense suppression turned out to be 0.0919. Then C12U G85C, with 0.111. Regarding A13U C29U, the nonsense suppression turned out to be 0.751.

Take C12U U55C: the nonsense suppression amounted to 0.0665.

Regarding C12U U63A, the nonsense suppression stood at 0.697.

Consider C12U U63G, for which the nonsense suppression was 0.121. In the case of A13U U21G, the nonsense suppression was 0.763. Next, A13U U21A: 0.803; A13C G18C G26U G61C: ≤ 0.026. Turning to A13C U17G C82U, the nonsense suppression turned out to be 0.142. Regarding A13C G67A, the nonsense suppression worked out at 0.0799. Then A13G U35C U71C, with ≤ 0.026. Then A13C U35G U57C, with ≤ 0.026. Take A14U G84A: the nonsense suppression was ≤ 0.026. Then A13C A30G, with 0.892. G15U U55A: the nonsense suppression was ≤ 0.026. With A13G U20A, the nonsense suppression came out at 0.0339. Next, G15A C80U: 0.167. Then G15A A31G, with 0.0274; and A13C C75U G85U, with 0.333; and C12U G78A, with 0.0268.

With C12U G78U, the nonsense suppression was 0.0326. Next, A14C C29U: ≤ 0.026; A13U G69A: 0.072; A13U G69C: 0.0304.

Consider U16A, for which the nonsense suppression worked out at 1. With A13C G61U C68U, the nonsense suppression turned out to be 0.414.

For the variant A13U A30U, the nonsense suppression stood at 0.0763.

Consider A13G U16G, for which the nonsense suppression was found to be 0.207.

As to A13G U16A, the nonsense suppression amounted to 0.0391. A14C U21G A23C G69A U70A: the nonsense suppression is ≤ 0.026. Take C12U U70A: the nonsense suppression worked out at 0.048.

On to G15C G26U U57C G78C, for which the nonsense suppression is ≤ 0.026. Then A14G C64A G65A, with ≤ 0.026; and A13C G73U, with 0.0412.

As for A13C G73A, the nonsense suppression stood at 0.394. Next, G15A U21C C82A: ≤ 0.026; A14U G32C G88U: ≤ 0.026; A13C A62G: 0.0702. As to A13C G84A, the nonsense suppression was determined as 0.175. Take A13C G84C: the nonsense suppression is 0.0388. Then G15A U76C, with 0.0394; and A14U A60C G66A G67A, with ≤ 0.026. Take A13U U71A: the nonsense suppression was ≤ 0.026. Next, A14U G18U A23U C27G: ≤ 0.026. Consider A13U A24G, for which the nonsense suppression was 0.96. For A13U A24U, the nonsense suppression was determined as 0.863. Then A13G G84C, with ≤ 0.026. Next, A13G C29A: 0.03; C12U G25A G61C: 0.823. In the case of A13C A89G, the nonsense suppression was determined as 0.122. As to G15U U70G, the nonsense suppression is ≤ 0.026. Take C12U U55G U70G C83U: the nonsense suppression was ≤ 0.026. Take A13U U57A: the nonsense suppression was found to be 0.0273. Next, A14U A24C: 0.0284; G15A G78A: 0.0278.

As to G15C G65A, the nonsense suppression is ≤ 0.026. As to A14U A33U C34G G59C, the nonsense suppression was ≤ 0.026. As for A14G A30G, the nonsense suppression is 0.03.

For the variant A14G A30U, the nonsense suppression is 0.0337. Next, A13C U63A: 1.17; A13C U63C: 0.848; C12U U16C: 0.853. Then C12U U16G, with 0.785. Turning to A13U U16C U63G, the nonsense suppression worked out at 0.18. Then A13U U21A U35C G84U, with ≤ 0.026.
